Among the data in ChEMBL document CHEMBL3232886, “C-17 lactam-bearing limonoids from the twigs and leaves of Amoora tsangii” (J Nat Prod, 2014) are inhibition and Activity values, retold here.

Active and inactive are the calls of the source. The calls are words filed in the database; no cut-off is given here.

The target of data set [1] is Nuclear factor NF-kappa-B complex (Homo sapiens) (UniProt Q00653+P19838+Q04206). Briefly: Inhibition of NF-kappaB in human HepG2 cells assessed as inhibition of TNF-alpha-induced luciferase reporter gene expression at 10 uM preincubated for 1 hr followed by TNF-alpha stimulation measured after 4 hrs relative to control. It is filed as cell-based. In outline:
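HepG2 cells stably carrying an NF-κB-luciferase reporter, grown in DMEM with 10% FBS and penicillin/streptomycin at 37 °C, 5% CO2. Seeded overnight at 5 × 10^4 cells/well (24-well), preincubated 1 h with compound at 10 μM, then stimulated with TNFα (10 ng/mL) for 4 h. Luciferase activity read in cell lysates; mean ± SEM, n = 3.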

The next data set concerns HepG2. Briefly: Cytotoxicity against human HepG2 cells at 10 uM. Conditions: hepg2, 10 µM. In kind it is cell-based.

Nuclear factor NF-kappa-B complex (Homo sapiens), sequence (P19838 whole entry, looked up): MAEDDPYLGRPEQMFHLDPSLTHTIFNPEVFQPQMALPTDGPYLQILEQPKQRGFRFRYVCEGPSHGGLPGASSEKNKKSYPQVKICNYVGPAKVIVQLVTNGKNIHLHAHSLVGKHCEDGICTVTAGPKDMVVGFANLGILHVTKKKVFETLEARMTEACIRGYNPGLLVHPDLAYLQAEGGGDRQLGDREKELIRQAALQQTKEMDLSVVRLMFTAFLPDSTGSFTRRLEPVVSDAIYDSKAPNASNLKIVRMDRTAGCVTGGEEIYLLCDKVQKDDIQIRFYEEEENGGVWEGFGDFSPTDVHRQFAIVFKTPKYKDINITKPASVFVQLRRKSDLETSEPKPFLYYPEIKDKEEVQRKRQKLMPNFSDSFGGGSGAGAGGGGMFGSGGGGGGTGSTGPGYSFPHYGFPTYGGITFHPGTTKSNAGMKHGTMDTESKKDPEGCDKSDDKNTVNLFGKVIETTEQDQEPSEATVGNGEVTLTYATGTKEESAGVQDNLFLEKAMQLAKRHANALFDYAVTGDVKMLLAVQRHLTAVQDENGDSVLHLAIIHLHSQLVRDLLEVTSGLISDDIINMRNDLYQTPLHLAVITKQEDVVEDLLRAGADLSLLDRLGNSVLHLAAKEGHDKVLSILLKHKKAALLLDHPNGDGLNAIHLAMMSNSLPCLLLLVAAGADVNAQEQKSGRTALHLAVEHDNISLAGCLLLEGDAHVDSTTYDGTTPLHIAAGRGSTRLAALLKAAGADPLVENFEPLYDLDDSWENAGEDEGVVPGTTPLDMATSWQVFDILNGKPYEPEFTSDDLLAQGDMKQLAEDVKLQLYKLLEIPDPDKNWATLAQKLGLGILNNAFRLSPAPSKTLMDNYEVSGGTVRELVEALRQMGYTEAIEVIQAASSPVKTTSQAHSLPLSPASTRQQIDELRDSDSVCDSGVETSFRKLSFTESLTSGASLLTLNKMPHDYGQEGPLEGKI
Nuclear factor NF-kappa-B complex (Homo sapiens), sequence (Q00653 whole entry, looked up): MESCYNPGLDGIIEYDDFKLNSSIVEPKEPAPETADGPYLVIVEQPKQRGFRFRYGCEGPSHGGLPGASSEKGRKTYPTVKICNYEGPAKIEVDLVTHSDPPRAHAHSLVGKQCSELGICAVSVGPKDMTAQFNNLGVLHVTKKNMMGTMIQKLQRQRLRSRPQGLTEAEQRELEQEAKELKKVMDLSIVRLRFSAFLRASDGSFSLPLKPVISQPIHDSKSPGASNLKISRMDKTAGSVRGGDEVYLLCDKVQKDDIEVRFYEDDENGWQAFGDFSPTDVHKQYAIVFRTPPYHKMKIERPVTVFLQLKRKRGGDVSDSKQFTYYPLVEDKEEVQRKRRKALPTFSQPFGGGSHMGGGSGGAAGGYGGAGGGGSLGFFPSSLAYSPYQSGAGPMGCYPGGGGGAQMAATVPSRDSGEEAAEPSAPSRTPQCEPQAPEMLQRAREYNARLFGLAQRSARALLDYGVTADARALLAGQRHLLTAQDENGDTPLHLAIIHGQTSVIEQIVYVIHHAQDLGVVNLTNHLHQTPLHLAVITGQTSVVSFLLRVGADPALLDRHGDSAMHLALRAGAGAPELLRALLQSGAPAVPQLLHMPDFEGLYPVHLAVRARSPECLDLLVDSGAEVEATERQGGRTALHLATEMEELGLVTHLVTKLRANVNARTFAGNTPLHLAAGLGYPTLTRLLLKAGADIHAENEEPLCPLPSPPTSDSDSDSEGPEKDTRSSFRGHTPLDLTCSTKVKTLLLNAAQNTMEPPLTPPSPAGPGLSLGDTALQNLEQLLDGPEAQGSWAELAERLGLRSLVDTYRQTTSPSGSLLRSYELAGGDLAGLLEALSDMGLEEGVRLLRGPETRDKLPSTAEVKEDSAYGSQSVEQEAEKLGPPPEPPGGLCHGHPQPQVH
Nuclear factor NF-kappa-B complex (Homo sapiens), sequence (Q04206 whole entry, looked up): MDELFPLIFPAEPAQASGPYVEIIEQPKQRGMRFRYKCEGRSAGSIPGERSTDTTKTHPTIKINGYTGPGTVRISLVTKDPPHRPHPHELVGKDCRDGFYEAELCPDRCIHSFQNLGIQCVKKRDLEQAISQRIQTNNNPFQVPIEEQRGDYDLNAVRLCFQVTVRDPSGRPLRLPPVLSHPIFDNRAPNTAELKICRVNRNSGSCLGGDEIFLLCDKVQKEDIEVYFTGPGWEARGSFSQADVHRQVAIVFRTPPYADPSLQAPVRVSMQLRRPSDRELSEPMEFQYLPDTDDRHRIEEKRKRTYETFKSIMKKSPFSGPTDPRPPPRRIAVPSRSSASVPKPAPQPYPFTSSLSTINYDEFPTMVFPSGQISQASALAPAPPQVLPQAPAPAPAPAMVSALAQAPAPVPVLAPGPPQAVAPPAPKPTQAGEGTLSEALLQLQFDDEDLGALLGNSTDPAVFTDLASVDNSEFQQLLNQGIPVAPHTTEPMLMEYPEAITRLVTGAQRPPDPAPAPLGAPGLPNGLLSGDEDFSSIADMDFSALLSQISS

A word on the inhibition: it is how much of the control response was suppressed. As to `C=C1[C@@H]([C@@]2(C)C=CC(=O)OC(C)(C)[C@@H]2CC(=O)OC)[C@@H](OC(C)=O)[C@H](OC(=O)c2ccccc2)[C@@]2(C)[C@H](C3=CC(=O)NC3)C[C@H]3O[C@]132` (relative stereo), the inhibition entry in data set [1] was “inactive”. Besides, the Activity entry with HepG2 is listed as “Non-toxic”.
For `C=C1[C@@H]([C@@]2(C)C=CC(=O)OC(C)(C)[C@@H]2CC(=O)OC)[C@@H](OC(C)=O)[C@H](OC(=O)c2ccccc2)[C@@]2(C)[C@H](C3=CCN(C)C3=O)C[C@H]3O[C@]132`, the inhibition result in data set [1] is “inactive”. Besides, the Activity entry in the data set with HepG2 is on record as “Non-toxic”.
On to `C=C1[C@@H]([C@@]2(C)C=CC(=O)OC(C)(C)[C@@H]2CC(=O)OC)[C@@H](OC(C)=O)[C@H](OC(=O)C(C)CC)[C@@]2(C)[C@H](C3=CCNC3=O)C[C@H]3O[C@]132` (stereo not given in full), for which the inhibition result in data set [1] was “inactive”. Moreover, the Activity entry with HepG2 is “Non-toxic”.
`C=C1[C@@H]([C@@]2(C)C=CC(=O)OC(C)(C)[C@@H]2CC(=O)OC)[C@@H](OC(C)=O)[C@H](OC(=O)c2ccccc2)[C@@]2(C)[C@H](C3=CCNC3=O)C[C@H]3O[C@]132` (relative stereo): the inhibition result in data set [1] was “inactive”. Further, the Activity entry in the data set on HepG2 is recorded as “Non-toxic”.
`C=C1[C@@H]([C@@]2(C)C=CC(=O)OC(C)(C)[C@@H]2CC(=O)OC)[C@@H](OC(C)=O)[C@H](OC(=O)C(C)CC)[C@@]2(C)[C@H](C3=CC(=O)NC3)C[C@H]3O[C@]132` (stereo not given in full): in data set [1], the inhibition was found to be 64%. The Activity entry in the data set with HepG2 is listed as “Non-toxic”.
